# From ChEMBL document CHEMBL1140080, “Adamantyl-substituted retinoid-derived molecules that interact with the orphan nuclear receptor small heterodimer partner: effects of replacing the 1-adamantyl or hydroxyl group on inhibition of cancer cell growth, induction of cancer cell apoptosis, and inhibition of SRC homology 2 …” (J Med Chem, 2008)
# Key:
# [1] = Induction of apoptosis in human HL60R cells at 1.0 uM after 24 hrs by acridine orange staining; type: functional
# In short: (§1)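 KG-1, HL-60R (24 h) or MDA-MB-231 (96 h) cells in 5% FBS medium attached overnight, then were treated with analogue in Me2SO or vehicle (final 0.1% Me2SO). Apoptotic cells were scored by acridine orange staining on at least three replicates. Tested concentrations were 0.1–5.0 μM, plus 25 μM for KG-1.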
# MDA-MB-231 [2] = assay: Induction of apoptosis in human MDA-MB-231 cells at 1.0 uM after 96 hrs by acridine orange staining; type: functional; in short: as §1
# [3] = Growth inhibition of HMVE cells after 72 hrs by alamar blue method; type: cell-based; details: Homo sapiens
# [4] = Growth inhibition of HMVE cells at 0.5 uM after 72 hrs by alamar blue method; type: cell-based; details: human; for inhibition at 72 h, 0.5 µM: HMVE cells, read-out: GI
# [5] = Induction of apoptosis in human HL60R cells at 0.1 uM after 24 hrs by acridine orange staining; type: functional; in short: as §1
# MDA-MB-231 [6] = assay: Induction of apoptosis in human MDA-MB-231 cells at 2.0 uM after 96 hrs by acridine orange staining; type: functional; in short: as §1
# [7] = Antiproliferative activity against human KG1 AML cells after 48 hrs by MTT assay; type: functional, cell-based; details: in the assay text read “by hemocytometer cell counting” for “by MTT assay”
# In short: (§2)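 KG-1 cells in 5% FBS medium attached overnight, then treated 48 h with analogue in Me2SO or Me2SO alone (final 0.1%). Cells were harvested and counted by hemocytometer in triplicate wells. Highest concentration evaluated was 5 μM.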
# [8] = Antiproliferative activity against human H292 cells after 72 hrs by MTT assay; type: functional, cell-based; details: NCI-H292, 72 h
# In short: (§3)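 Cells attached for 24 h, then exposed 72 h to analogue in Me2SO or Me2SO alone (final Me2SO 0.1%), with media and compound renewed after 48 h. Viable cells were measured by MTS tetrazolium reduction in three replicates. Top concentration tested per compound was 2.5, 5, 10, 20 or 100 μM.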
# [9] = target: T1, Tyrosine-protein phosphatase non-receptor type 11 (Homo sapiens, UniProt Q06124); assay: Inhibition of SHP2 overexpressed in human KG1 cells; type: cell-based, KG-1
# T1 sequence (Q06124 whole entry): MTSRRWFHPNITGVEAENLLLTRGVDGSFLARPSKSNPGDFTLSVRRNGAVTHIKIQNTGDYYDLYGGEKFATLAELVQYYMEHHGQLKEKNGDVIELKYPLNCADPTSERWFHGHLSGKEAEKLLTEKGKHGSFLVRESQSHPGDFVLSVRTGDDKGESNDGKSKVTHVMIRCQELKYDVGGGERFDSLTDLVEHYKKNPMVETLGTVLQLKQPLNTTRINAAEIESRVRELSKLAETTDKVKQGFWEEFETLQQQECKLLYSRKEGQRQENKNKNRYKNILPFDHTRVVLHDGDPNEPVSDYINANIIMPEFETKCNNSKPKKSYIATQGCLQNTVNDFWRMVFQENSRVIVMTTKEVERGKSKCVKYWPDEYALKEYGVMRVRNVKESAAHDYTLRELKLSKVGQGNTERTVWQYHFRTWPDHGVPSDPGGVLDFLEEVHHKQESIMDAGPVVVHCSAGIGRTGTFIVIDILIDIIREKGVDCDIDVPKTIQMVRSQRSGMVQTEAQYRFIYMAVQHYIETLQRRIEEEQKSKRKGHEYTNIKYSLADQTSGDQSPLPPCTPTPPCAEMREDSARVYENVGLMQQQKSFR
# In short: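 Shp-2 PTP activity was measured as hydrolysis of the fluorogenic substrate 6,8-difluoro-4-methylumbelliferyl phosphate in the presence of analogue in Me2SO or Me2SO alone (final concentration 5%).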
# [10] = target: T2, Nuclear receptor subfamily 0 group B member 2 (Homo sapiens) (UniProt Q15466); assay: Displacement of [5,5'-3H2]AHPN from human recombinant GST-SHP at 50 uM by liquid scintillation counting relative to 3-Cl-AHPC
# T2 sequence (whole entry): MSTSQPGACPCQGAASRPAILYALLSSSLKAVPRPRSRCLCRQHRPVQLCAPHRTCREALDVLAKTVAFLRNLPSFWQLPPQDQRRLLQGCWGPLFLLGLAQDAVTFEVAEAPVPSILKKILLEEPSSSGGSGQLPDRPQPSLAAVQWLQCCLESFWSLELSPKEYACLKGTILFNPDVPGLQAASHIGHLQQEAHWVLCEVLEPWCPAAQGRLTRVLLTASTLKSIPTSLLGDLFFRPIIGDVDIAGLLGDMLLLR
# In short: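 Recombinant GST–human SHP was bound to glutathione–Sepharose beads and incubated 2 h with 5 nM [5,5′-3H2]AHPN with or without competitor (1.0, 5.0 or 50 μM). Beads were washed twice and counted. Displacement was expressed relative to 50 μM 3-Cl-AHPC set as 100%.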
# DU-145 [11] = assay: Antiproliferative activity against human DU145 cells at 5 uM after 72 hrs by MTT assay; type: functional; details: DU-145, 72 h; in short: as §3
# MDA-MB-231 [12] = assay: Antiproliferative activity against human MDA-MB-231 cells at 5 uM after 72 hrs by MTT assay; type: functional; details: MDA-MB-231, 72 h; in short: as §3
# KG-1 [13] = assay: Induction of apoptosis in human KG1 cells after 48 hrs by acridine orange staining; type: functional, cell-based; details: KG-1, 48 h
# DU-145 [14] = assay: Antiproliferative activity against human DU145 cells after 72 hrs by MTT assay; type: functional, cell-based; details: DU-145, 72 h; in short: as §3
# [15] = Antiproliferative activity against human KG1 AML cells at 5 uM after 48 hrs by MTT assay; type: functional; details: in the assay text read “by hemocytometer cell counting” for “by MTT assay”; in short: as §2
# KG-1 [16] = assay: Induction of apoptosis in human KG1 cells at 1.0 uM […] by acridine orange staining; type: functional
# [17] = Antiproliferative activity against human H292 cells at 5 uM after 72 hrs by MTT assay; type: functional; details: NCI-H292, 72 h; in short: as §3
# MDA-MB-231 [18] = assay: Antiproliferative activity against human MDA-MB-231 cells after 72 hrs by MTT assay; type: functional, cell-based; details: MDA-MB-231, 72 h; in short: as §3
# KG-1 [19] = assay: Induction of apoptosis in human KG1 cells at 5.0 uM […] by acridine orange staining; type: functional
SMILES,Activity [1] [%],Activity (MDA-MB-231 [2]) [%],IC50 [3] [nM],"inhibition at 72 h, 0.5 µM [4] [%]",Activity [5] [%],also measured
COc1cc(-c2ccc3cc(C(=O)O)ccc3c2)ccc1C12CC3CC(CC(C3)C1)C2,0,–,–,–,–,–
O=C(O)c1ccc2cc(-c3cc(O)cc(C45CC6CC(CC(C6)C4)C5)c3)ccc2c1,–,0,–,–,–,–
COCCOCOc1ccc(-c2ccc3cc(C(=O)O)ccc3c2)cc1C12CC3CC(CC(C3)C1)C2,21,–,–,–,–,–
O=C(O)c1ccc2cc(-c3ccc(O)c(C4C5CC6CC(C5)CC4C6)c3)ccc2c1 (centres undefined),0,–,> 500,35,0,–
O=C(O)c1ccc2cc(-c3ccc(O)c([C@@H]4CC[C@@H]5CCCC[C@H]5C4)c3)ccc2c1,0,–,> 500,0,–,–
CC(c1cc(-c2ccc3cc(C(=O)O)ccc3c2)ccc1O)C12CC3CC(CC(C3)C1)C2 (centres undefined),0,–,> 500,30,–,–
CC1(C)CCC(C)(C)c2cc(-c3cc(-c4ccc(/C=C/C(=O)O)cc4)ccc3O)ccc21,0,–,–,–,–,–
O=C(O)/C=C/c1ccc(-c2ccc(O)c(C3C4CC5CC(C4)CC3C5)c2)cc1 (centres undefined),90,20,–,–,2,Activity (MDA-MB-231 [6]): 47%
O=C(O)c1ccc2cc(-c3ccc(O)c([C@H]4CCC5CCCC[C@H]5C4)c3)ccc2c1 (some centres undefined),0,–,–,–,–,–
Cc1c(-c2ccc(O)c(C34CC5CC(CC(C5)C3)C4)c2)ccc2cc(C(=O)O)ccc12,70,28,340,65,29,Activity (MDA-MB-231 [6]): 43%
CCCCC[C@@H]1CC2(c3cc(-c4ccc(/C=C/C(=O)O)cc4)ccc3O)CCC1CC2,0,–,–,–,0,–
COc1cc(-c2ccc3cc(C(=O)O)ccc3c2)cc(C23CC4CC(CC(C4)C2)C3)c1,–,20,–,–,–,–
COc1cc(-c2ccc3cc(C(=O)O)ccc3c2)cc(C23CC4CC(CC(C4)C2)C3)c1O,–,0,–,–,–,–
CC(C)(C)c1cc(-c2ccc3cc(C(=O)O)ccc3c2)ccc1O,–,–,> 500,10,–,–
Nc1ccc(-c2ccc(/C=C/C(=O)O)cc2Cl)cc1C12CC3CC(CC(C3)C1)C2,–,–,–,–,–,IC50 [7]: 5 µM; IC50 [8]: 6 µM; IC50 [9]: 1.83 µM; Activity [10]: 61%; inhibition at 5 µM (DU-145 [11]): 79%; inhibition at 5 µM (MDA-MB-231 [12]): 61%; IC50 (KG-1 [13]): 9.3 µM; IC50 (DU-145 [14]): 1.3 µM; Activity [15]: 50%; Activity (KG-1 [16]): 10%; inhibition at 5 µM [17]: 45%; IC50 (MDA-MB-231 [18]): 4 µM
CC1(C)CC(c2cc(-c3ccc4cc(C(=O)O)ccc4c3)ccc2O)CC(C)(C)C1,60,10,500,50,26,Activity (MDA-MB-231 [6]): 49%
COc1ccc(-c2ccc3cc(C(=O)O)ccc3c2)cc1C12CC3CC(CC(C3)C1)C2,95,–,–,–,3,–

SMILES,Activity [1] [%],Activity (MDA-MB-231 [2]) [%],IC50 [3] [nM],"inhibition at 72 h, 0.5 µM [4] [%]",Activity [5] [%],also measured
CC1(C)CCC(C)(C)c2cc(-c3ccc4cc(C(=O)O)ccc4c3)c(CO)cc21,–,0,–,–,–,–
COc1cc(-c2ccc3cc(C(=O)O)ccc3c2C)ccc1O,7,5,–,–,-4,Activity (MDA-MB-231 [6]): 7%
O=C(O)c1ccc2cc(-c3cc(C45CC6CC(CC(C6)C4)C5)ccc3O)ccc2c1,–,0,–,–,–,–
O=C(O)c1ccc2c(Cl)c(-c3ccc(O)c(C45CC6CC(CC(C6)C4)C5)c3)ccc2c1,94,21,> 500,45,62,Activity (MDA-MB-231 [6]): 41%
O=C(O)/C=C/c1ccc(-c2ccc(O)c(C34CC5CC(CC(C5)C3)C4)c2)cc1 [ADAROTENE],98,53,100,90,–,Activity (MDA-MB-231 [6]): 58%
CC1=C(/C=C/C(C)=C/C=C/C(C)=C/C(=O)O)C(C)(C)CCC1 [TRETINOIN],0,0,> 500,10,0,Activity (MDA-MB-231 [6]): 0%
CC1C2(c3cc(-c4ccc(/C=C/C(=O)O)cc4)ccc3O)CCC(C2)C1(C)C (centres undefined),2,–,> 500,–,2,"growth inhibition (GI) ([4]; hmve, 72 h, 0.5 µM): 40%"
O=C(O)c1ccc2cc(-c3ccc(O)c([C@@H]4CCC[C@H]5CCCCC54)c3)ccc2c1 (some centres undefined),0,–,> 500,10,–,–
COc1ccc(C23CC4CC(CC(C4)C2)C3)cc1-c1ccc2cc(C(=O)O)ccc2c1,0,–,–,–,–,–
O=C(O)c1ccc2cc(-c3cc(O)c(O)c(C45CC6CC(CC(C6)C4)C5)c3)ccc2c1,–,0,–,–,–,–
O=C(O)c1ccc2cc(-c3ccc(O)c(C45CC6CC(CC(C6)C4)C5)c3)ccc2c1 [O-DEMETHYLATED ADAPALENE],98,26,–,–,73,Activity (MDA-MB-231 [6]): 46%
Cc1cc(C)c(-c2cc(-c3ccc4cc(C(=O)O)ccc4c3C)ccc2O)c(C)c1,0,–,> 500,17,0,–
CC(C)=CCC/C(C)=C\Cc1cc(-c2ccc3cc(C(=O)O)ccc3c2)ccc1O,0,–,–,–,–,–
CC(=O)Nc1ccc(-c2ccc(/C=C/C(=O)O)cc2Cl)cc1C12CC3CC(CC(C3)C1)C2,–,–,–,–,–,IC50 [7]: > 5 µM; IC50 [8]: > 5 µM; IC50 [9]: 4.55 µM; Activity [10]: 47%; inhibition at 5 µM (DU-145 [11]): 8%; inhibition at 5 µM (MDA-MB-231 [12]): -5%; IC50 (DU-145 [14]): 5 µM; Activity (KG-1 [19]): 7%; Activity [15]: 25%; Activity (KG-1 [16]): 3%; inhibition at 5 µM [17]: 13%; IC50 (MDA-MB-231 [18]): > 5 µM
Cc1c(-c2ccc(O)c(-c3ccc4c(c3)C(C)(C)CCC4(C)C)c2)ccc2cc(C(=O)O)ccc12,0,–,600,60,0,–
CC1(c2cc(-c3ccc(/C=C/C(=O)O)cc3Cl)ccc2O)CCCCC1,–,–,–,–,–,IC50 [7]: > 5 µM; IC50 [8]: 3.9 µM; IC50 [9]: 6.4 µM; inhibition at 5 µM (DU-145 [11]): 32%; inhibition at 5 µM (MDA-MB-231 [12]): 9%; IC50 (DU-145 [14]): 8 µM; Activity (KG-1 [19]): 0%; Activity [15]: 0%; Activity (KG-1 [16]): 0%; inhibition at 5 µM [17]: 63%; IC50 (MDA-MB-231 [18]): > 5 µM
